Columns and labels:
[1] = Retention time of the compound by HPLC analysis; format: physicochemical
Outline: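 Reverse-phase C18 HPLC, isocratic acetonitrile/water 60:40, 1.0 mL/min, UV 254 nm; purity from major-peak area.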

[2] = biological target: T1, ATP-dependent translocase ABCB1 (Homo sapiens, UniProt P08183); experiment: Inhibition of human wild type P-gp expressed in BacMam virus infected human HeLa cells assessed as calcein-AM accumulation after 10 mins by flow cytometry; format: cell-based; conditions: for inhibition (INH): human, 10 min
T1 sequence (P08183 whole entry): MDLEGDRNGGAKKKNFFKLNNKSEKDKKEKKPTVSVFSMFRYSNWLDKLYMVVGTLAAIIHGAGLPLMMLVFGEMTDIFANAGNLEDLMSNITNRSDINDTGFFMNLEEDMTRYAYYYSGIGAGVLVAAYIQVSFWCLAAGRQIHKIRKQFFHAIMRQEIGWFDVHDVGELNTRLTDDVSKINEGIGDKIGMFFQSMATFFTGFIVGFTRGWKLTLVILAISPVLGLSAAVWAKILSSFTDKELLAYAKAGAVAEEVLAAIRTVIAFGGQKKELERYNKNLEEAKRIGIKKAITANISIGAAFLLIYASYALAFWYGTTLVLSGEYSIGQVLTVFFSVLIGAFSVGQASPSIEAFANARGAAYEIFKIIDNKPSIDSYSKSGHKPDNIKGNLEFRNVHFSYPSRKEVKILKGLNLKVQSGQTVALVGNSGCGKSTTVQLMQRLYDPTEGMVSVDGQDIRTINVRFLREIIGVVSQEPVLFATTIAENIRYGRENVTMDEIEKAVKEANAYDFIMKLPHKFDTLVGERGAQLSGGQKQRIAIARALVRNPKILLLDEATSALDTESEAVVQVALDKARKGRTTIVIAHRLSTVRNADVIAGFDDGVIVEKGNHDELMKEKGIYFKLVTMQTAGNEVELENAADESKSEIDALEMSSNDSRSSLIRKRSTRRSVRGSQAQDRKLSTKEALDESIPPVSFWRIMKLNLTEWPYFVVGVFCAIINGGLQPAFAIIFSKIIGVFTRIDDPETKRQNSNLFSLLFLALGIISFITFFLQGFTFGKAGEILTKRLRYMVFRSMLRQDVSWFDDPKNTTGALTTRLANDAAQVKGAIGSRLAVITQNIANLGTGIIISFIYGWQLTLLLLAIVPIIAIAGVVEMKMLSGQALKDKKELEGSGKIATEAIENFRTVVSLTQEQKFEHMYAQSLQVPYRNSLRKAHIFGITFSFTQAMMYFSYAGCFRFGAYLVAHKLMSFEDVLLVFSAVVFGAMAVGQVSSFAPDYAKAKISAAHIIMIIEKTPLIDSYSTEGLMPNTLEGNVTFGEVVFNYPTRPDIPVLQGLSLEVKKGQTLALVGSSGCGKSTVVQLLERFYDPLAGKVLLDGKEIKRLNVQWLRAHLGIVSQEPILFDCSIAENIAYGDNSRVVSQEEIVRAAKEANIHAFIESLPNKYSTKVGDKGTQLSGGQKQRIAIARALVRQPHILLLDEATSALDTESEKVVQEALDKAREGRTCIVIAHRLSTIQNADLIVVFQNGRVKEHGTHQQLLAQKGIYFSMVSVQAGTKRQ
Outline: (§1)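 HeLa cells transduced with BacMam WT-P-gp (10–15 particles/cell); 10 mM butyric acid added after 3–4 h, grown overnight at 37 °C. Trypsinized cells exposed to compound, then 0.5 μM calcein-AM for 10 min at 37 °C in the dark. […] Two independent experiments in triplicate, ± SD.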

[3] = Retardation factor of the compound using EtOAc-n-hexane at ratio of 1:1 by thin layer chromatography; format: physicochemical
[4] = Retardation factor of the compound using EtOAc-n-hexane at ratio of 3:2 by thin layer chromatography; format: physicochemical
[5] = biological target: T1, ATP-dependent translocase ABCB1; experiment: Inhibition of human wild type P-gp expressed in BacMam virus infected human HeLa cells assessed as calcein-AM accumulation at 10 uM after 10 mins by flow cytometry; format: cell-based; outline: as §1
[6] = Inhibition of mouse P-gp
[7] = biological target: T1, ATP-dependent translocase ABCB1; experiment: Displacement of […] from ABCB1 (unknown origin) expressed in High Five insect cell membrane at >5 uM preincubated for 10 mins by autoradiography; conditions: human
Outline: (§2)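 Compound 0–20 μM, 10 min at 37 °C. Then [125I]-IAAP (2200 Ci/mmol; 4–6 nM) added for 5 min under minimal light. UV 365 nm for 10 min, labeling read by autoradiography. Two independent experiments; curve fitted by one-phase decay.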

[8] = Cytotoxicity against human HEK293 cells overexpressing human ABCB1 assessed as cell survival at 3 uM by MTT assay; format: ADME, cell-based; conditions: HEK293 cells that overexpress human ABCB1, read-out: Activity
Outline: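 HEK293 cells stably transfected with human ABCB1 cDNA, kept in DMEM with G418 (2 mg/mL) and drug-free for over 2 weeks. Cells seeded at 5000–6000/well, attached 24 h at 37 °C, 5% CO2, then exposed 72 h to modulator. MTT (4 mg/mL) added for 4 h, formazan dissolved in DMSO, absorbance read at 570 nm. Four independent experiments, each in triplicate.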

[9] = Cytotoxicity against human SW620/Ad300 cells overexpressing ABCB1 assessed as cell survival at 3 uM by MTT assay; format: ADME, cell-based, SW-620; conditions: SW620/Ad300 cells that overexpress ABCB1, read-out: Activity
Outline: (§3)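 MTT survival. Cells seeded 5000–6000/well, attached 24 h at 37 °C, 5% CO2; test agent for 72 h; MTT 4 mg/mL stock added, 4 h at 37 °C; formazan dissolved in DMSO, A570 read. Four independent experiments, each in triplicate. SW620/Ad300 is the doxorubicin-selected P-gp subline of SW620; HEK293 grown in DMEM with G418 (2 mg/mL). All cells kept drug-free >2 weeks before assay.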

[10] = Cytotoxicity against human HEK293 cells assessed as cell survival at 3 uM by MTT assay; format: cell-based; conditions: read-out: Activity; outline: as §3
[11] = Cytotoxicity against human SW620 cells assessed as cell survival at 3 uM by MTT assay; format: cell-based, SW-620; conditions: read-out: Activity; outline: as §3
[12] = biological target: T1, ATP-dependent translocase ABCB1; experiment: Displacement of […] from ABCB1 (unknown origin) expressed in High Five insect cell membrane preincubated for 10 mins by autoradiography; outline: as §2
[13] = biological target: T1, ATP-dependent translocase ABCB1; experiment: Inhibition of human P-gp

Structure (SMILES)	Retention_time [1] [min]	Rf [3]	Rf [4]	inhibition (INH) [5] [%]	other results
COc1cc(NC(=O)c2csc([C@@H](NC(=O)c3csc([C@@H](NC(=O)OC(C)(C)C)C(C)C)n3)C(C)C)n2)cc(OC)c1OC	8	0.45	–	–	IC50 [2]: 6500 nM; inhibition (INH) ([2]; hela): Dose-dependent effect
COc1cc(C(=O)N[C@H](c2nc(C(=O)NCc3ccc4c(c3)OCO4)cs2)C(C)C)cc(OC)c1OC	3.1	–	0.35	20	–
COc1cc(NC(=O)c2csc([C@@H](NC(=O)c3cc(OC)c(OC)c(OC)c3)C(C)C)n2)cc(OC)c1OC	3.3	0.4	–	58	–
CC(C)[C@H]1NC(=O)c2csc(n2)[C@@H](C(C)C)NC(=O)c2csc(n2)[C@@H](C(C)C)NC(=O)c2csc1n2	–	–	–	–	IC50 [6]: 8400 nM
COc1cc(C(=O)N[C@H](c2nc(C(=O)NCc3ccc(-c4ccccc4)cc3)cs2)C(C)C)cc(OC)c1OC	6.3	–	0.5	23	–
COc1cc2c(cc1OC)C(=O)C(CC1CCN(C(=O)c3csc([C@@H](NC(=O)OC(C)(C)C)C(C)C)n3)CC1)C2 (stereo not given in full)	4.7	0.2	–	15	–
COc1cc(NC(=O)c2csc([C@@H](NC(=O)c3cc(OC)c(OC)c(OC)c3)C(C)C)n2)cc(OC)c1	4.3	0.55	–	37	–
COc1cc(C(=O)N[C@H](c2nc(C(=O)Nc3ccc(C(=O)c4ccccc4)cc3)cs2)C(C)C)cc(OC)c1OC	6.8	–	0.5	18	–
COc1ccc(NC(=O)c2csc([C@@H](NC(=O)c3csc([C@@H](NC(=O)OC(C)(C)C)C(C)C)n3)C(C)C)n2)c(OC)c1	7.6	0.55	–	–	IC50 [2]: 2500 nM; inhibition (INH) ([2]; hela): Dose-dependent effect
CCOC(=O)c1csc([C@@H](NC(=O)c2csc([C@@H](NC(=O)c3cc(OC)c(OC)c(OC)c3)C(C)C)n2)C(C)C)n1	3.6	0.4	–	55	–
CCOC(=O)c1csc([C@@H](NC(=O)c2cc(OC)c(OC)c(OC)c2)C(C)C)n1	3.7	0.6	–	10	–
COc1cc(C(=O)N[C@H](c2nc(C(=O)NC3Cc4ccccc4C3)cs2)C(C)C)cc(OC)c1OC	4.1	–	0.5	47	–
COc1cc(CNC(=O)c2csc([C@@H](NC(=O)c3cc(OC)c(OC)c(OC)c3)C(C)C)n2)cc(OC)c1OC	2.7	0.3	–	4	–
COc1cc(C(=O)N[C@H](c2nc(C(=O)Nc3ccc4c(c3)OCO4)cs2)C(C)C)cc(OC)c1OC	3.5	–	0.5	40	–
COc1cc(C(=O)N[C@H](c2nc(C(=O)NCCc3ccccn3)cs2)C(C)C)cc(OC)c1OC	2.2	–	0.2	5	–
CC(C)[C@@H]1NC(=O)c2csc(n2)[C@H](C(C)C)NC(=O)c2csc(n2)[C@H](C(C)C)NC(=O)c2csc1n2	–	–	–	–	inhibition (INH) [7]: 90%; viability at 3 µM [8]: > 85%; viability at 3 µM [9]: > 85%; viability at 3 µM [10]: > 85%; viability at 3 µM [11]: > 85%; inhibition (INH) [12]: Dose-dependent effect; IC50 [6]: 2700 nM; IC50 [13]: 1500 nM
CCOC(=O)c1csc([C@@H](NC(=O)c2csc([C@@H](NC(=O)c3ccc(OC)c(OC)c3)C(C)C)n2)C(C)C)n1	3.5	0.4	–	–	IC50 [2]: 16000 nM; inhibition (INH) ([2]; hela): Dose-dependent effect
CCOC(=O)c1csc([C@@H](NC(=O)c2csc([C@@H](NC(=O)c3csc([C@@H](NC(=O)OC(C)(C)C)C(C)C)n3)C(C)C)n2)C(C)C)n1	–	–	–	–	IC50 [13]: 1500 nM
COc1cc2c(cc1OC)CN(C(=O)c1csc([C@@H](NC(=O)c3cc(OC)c(OC)c(OC)c3)C(C)C)n1)CC2	2.8	–	0.3	16	–
CCOC(=O)c1csc([C@@H](NC(=O)c2cnc3ccccc3c2)C(C)C)n1	3.3	0.4	–	2	–
COc1ccc([C@@H](C)NC(=O)c2csc([C@@H](NC(=O)c3cc(OC)c(OC)c(OC)c3)C(C)C)n2)cc1	3.9	0.45	–	24	–
COc1ccc(CNC(=O)c2csc([C@@H](NC(=O)c3csc([C@@H](NC(=O)OC(C)(C)C)C(C)C)n3)C(C)C)n2)c(OC)c1	–	–	–	–	IC50 ([2]; hela): 2000 nM
CCOC(=O)c1csc([C@@H](NC(=O)/C=C/c2ccc(OC)c(OC)c2)C(C)C)n1	3.4	0.5	–	11	–
COc1ccc(C(C)NC(=O)c2csc([C@@H](NC(=O)c3csc([C@@H](NC(=O)OC(C)(C)C)C(C)C)n3)C(C)C)n2)cc1 (stereo not given in full)	–	–	–	–	IC50 [2]: 2000 nM
COc1cc(C(=O)N[C@H](c2nc(C(=O)Nc3ccccc3C(=O)c3ccc(F)cc3)cs2)C(C)C)cc(OC)c1OC	9.5	–	0.4	54	–

Source: ChEMBL document CHEMBL3259707, “Design and synthesis of human ABCB1 (P-glycoprotein) inhibitors by peptide coupling of diverse chemical scaffolds on carboxyl and amino termini of (S)-valine-derived thiazole amino acid” (J Med Chem, 2014)
